Experiment [1] is filed under the species Homo sapiens. As to the kind of experiment: Inhibition of p21 palmitoylation at a concentration of 10(ug/ml). The format is functional. Put shortly:
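T24 cells seeded at ~25% confluency and attached overnight, treated 4 h with compound at 10 μg/mL, then labelled 2 h with [3H]palmitate (100–200 μCi/mL). Lysates in PBS-TDS, protein-normalized (100–300 μg), immunoprecipitated with Y13-259 anti-Ras antibody and Protein G agarose. Pellet radioactivity counted by scintillation. Percent inhibition vs untreated controls, one or two experiments.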

In another experiment the test system is T-24. As to the kind of experiment: Inhibition of human T24 cell proliferation. The format is functional, cell-based. Put shortly: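 T24 human bladder carcinoma cells (H-[Val12]-ras overexpressing) in RPMI-1640 with 10% FBS, seeded at 10% confluency, allowed 24 h attachment, then exposed to varying concentrations up to 50 μg/mL for 72 h. Surviving cells measured by sulforhodamine B staining (MTS also used). IC50 vs untreated controls, mean ± SEM of at least three experiments.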

Experiment [2] addresses Fatty acid synthase (Homo sapiens) (UniProt P49327). The experiment in a line: Inhibition of fatty acid synthase at a concentration of 150 (uM). Put shortly: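 Fatty acid synthase partially purified from HL-60 human promyelocytic leukemia cells. Lysate incubated with compound (150 μM), then activity read as rate of NADPH oxidation in presence of acetyl-CoA and malonyl-CoA. Percent inhibition reported as mean ± SEM, at least two experiments.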

The species entered for experiment [3] is Homo sapiens. The experiment in a line: The compound was tested for the inhibition of p21 palmitoylation at a concentration of 5(ug/mL). It counts as functional. Put shortly:
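T24 human bladder carcinoma cells seeded at ~25% confluency in 60 mm dishes, attached overnight; treated 4 h with 5 μg/mL compound, then 2 h [³H]palmitate (100–200 μCi/mL). Lysed in PBS-TDS, protein-normalized (100–300 μg), immunoprecipitated with Y13-259 anti-Ras plus Protein G agarose, washed; pellet radioactivity counted. Percent inhibition of p21 palmitoylation vs untreated controls; six experiments, mean ± SEM.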

Broadly, the inhibition is the percentage by which the read-out fell short of the control. A low value points to little suppression. By IC50 is commonly meant the concentration at which inhibition is half-maximal. High values mean weaker potency, low ones greater potency.

The structures appear in SMILES notation. A value given as a limit tells only on which side of the number the result lay.

Chain of Fatty acid synthase (Homo sapiens) (P49327 whole entry, looked up): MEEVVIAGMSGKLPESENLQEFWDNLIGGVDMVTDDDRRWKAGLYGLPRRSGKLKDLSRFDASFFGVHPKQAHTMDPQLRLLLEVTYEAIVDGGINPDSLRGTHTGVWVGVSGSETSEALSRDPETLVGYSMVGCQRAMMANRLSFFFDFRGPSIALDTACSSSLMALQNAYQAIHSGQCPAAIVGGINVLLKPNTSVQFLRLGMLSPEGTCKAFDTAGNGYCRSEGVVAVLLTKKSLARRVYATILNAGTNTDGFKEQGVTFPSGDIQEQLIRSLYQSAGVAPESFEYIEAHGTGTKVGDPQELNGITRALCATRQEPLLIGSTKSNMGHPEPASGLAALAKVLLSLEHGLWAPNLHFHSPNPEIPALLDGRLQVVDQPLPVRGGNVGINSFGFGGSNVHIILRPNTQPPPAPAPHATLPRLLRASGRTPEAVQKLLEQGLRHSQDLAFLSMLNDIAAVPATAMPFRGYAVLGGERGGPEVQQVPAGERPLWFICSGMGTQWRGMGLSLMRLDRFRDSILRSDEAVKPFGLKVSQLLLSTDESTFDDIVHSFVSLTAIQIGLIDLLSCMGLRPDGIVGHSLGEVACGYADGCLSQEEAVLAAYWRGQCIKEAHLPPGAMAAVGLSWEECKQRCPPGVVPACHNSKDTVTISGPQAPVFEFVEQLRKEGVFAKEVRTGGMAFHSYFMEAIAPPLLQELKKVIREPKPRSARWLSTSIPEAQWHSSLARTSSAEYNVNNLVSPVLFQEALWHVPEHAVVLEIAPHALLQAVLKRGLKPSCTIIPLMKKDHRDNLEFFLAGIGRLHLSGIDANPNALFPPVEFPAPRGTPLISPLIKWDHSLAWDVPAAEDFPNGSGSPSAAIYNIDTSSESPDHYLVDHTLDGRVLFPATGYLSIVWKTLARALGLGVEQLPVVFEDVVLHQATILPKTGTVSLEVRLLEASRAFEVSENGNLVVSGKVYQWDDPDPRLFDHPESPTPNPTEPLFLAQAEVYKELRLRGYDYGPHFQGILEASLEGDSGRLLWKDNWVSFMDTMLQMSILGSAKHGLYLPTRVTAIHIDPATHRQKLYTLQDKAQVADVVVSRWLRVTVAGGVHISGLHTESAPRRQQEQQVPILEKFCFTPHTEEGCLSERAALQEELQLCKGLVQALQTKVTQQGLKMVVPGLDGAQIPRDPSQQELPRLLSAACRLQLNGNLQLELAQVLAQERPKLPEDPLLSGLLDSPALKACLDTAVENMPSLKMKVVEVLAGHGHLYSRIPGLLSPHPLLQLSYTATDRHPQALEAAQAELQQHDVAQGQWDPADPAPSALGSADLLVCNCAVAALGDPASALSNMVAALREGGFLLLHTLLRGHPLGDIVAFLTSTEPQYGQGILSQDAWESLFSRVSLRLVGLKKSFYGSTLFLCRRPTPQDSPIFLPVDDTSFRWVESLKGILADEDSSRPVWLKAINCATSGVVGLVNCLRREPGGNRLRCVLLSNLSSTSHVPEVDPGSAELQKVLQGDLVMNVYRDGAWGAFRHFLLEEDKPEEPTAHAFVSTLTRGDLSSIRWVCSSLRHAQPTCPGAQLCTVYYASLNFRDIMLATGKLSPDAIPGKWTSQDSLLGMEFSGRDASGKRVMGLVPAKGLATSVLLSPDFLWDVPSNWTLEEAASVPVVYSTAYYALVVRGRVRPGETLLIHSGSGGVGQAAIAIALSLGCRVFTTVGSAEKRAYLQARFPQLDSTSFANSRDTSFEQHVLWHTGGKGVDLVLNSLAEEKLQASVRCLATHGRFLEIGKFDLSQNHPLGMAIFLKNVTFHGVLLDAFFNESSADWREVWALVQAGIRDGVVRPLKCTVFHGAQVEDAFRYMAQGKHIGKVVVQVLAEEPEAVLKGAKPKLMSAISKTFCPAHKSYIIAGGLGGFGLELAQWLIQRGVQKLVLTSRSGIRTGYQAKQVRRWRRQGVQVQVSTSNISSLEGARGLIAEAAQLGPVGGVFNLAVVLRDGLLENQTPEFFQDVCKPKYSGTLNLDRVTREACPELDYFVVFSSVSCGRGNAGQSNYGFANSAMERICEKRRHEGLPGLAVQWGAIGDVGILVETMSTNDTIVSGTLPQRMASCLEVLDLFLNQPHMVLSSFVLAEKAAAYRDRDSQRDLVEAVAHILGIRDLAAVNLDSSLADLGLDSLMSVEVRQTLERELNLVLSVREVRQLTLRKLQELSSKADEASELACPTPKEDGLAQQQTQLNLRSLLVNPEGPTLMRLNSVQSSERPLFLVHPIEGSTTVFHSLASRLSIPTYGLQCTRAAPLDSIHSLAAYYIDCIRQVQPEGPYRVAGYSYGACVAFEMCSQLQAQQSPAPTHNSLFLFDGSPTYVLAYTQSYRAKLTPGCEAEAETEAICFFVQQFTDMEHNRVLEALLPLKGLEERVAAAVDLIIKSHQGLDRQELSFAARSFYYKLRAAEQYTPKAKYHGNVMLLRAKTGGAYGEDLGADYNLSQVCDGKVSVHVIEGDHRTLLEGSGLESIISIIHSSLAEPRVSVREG

As for `CCCCCCCCCCCC(=O)[C@H]1O[C@H]1C(=O)N(C)C`, the values for the inhibition (in the experiment filed under Homo sapiens [1]; in experiment [2]) were 10% and 5%, respectively. For the same compound, the IC50 in the experiment on T-24 was 49 µM.

As for `CCCCCCCCCCCCCC(=O)[C@H]1O[C@H]1C(N)=O`, the inhibition in the experiment listed under Homo sapiens [1] amounted to 47%; in experiment [2] it was 0%. This compound also had an IC50 in the experiment with T-24 of 13 µM.

Take `CCCCCCCCCCCCCC(O)[C@H]1O[C@H]1C(=O)N(C)C` (some centres undefined): the inhibition in the experiment listed under Homo sapiens [1] worked out at 16%; in experiment [2] it was 5%. The compound also displayed an IC50 in the experiment with T-24 of 69 µM.

Take `CCCCCCCCCCCC(=O)[C@H]1O[C@H]1C(N)=O`: the inhibition in the experiment listed under Homo sapiens [1] is 40%; in experiment [2] it was 44%. Further, in the experiment with T-24, half-maximal inhibition (IC50) required 20 µM.

In the case of `CCCCCCCCC(O)[C@H]1O[C@H]1C(N)=O` (some centres undefined), the inhibition amounted to 16% in the experiment filed under Homo sapiens [1] and 4% in experiment [2]. Besides, in the experiment on T-24, the 50% inhibitory concentration (IC50) was over 220 µM.

For the compound `CCCCCCCCCCCCCCCCCC1OC(=O)[C@@H]2O[C@H]12` (some centres undefined), the inhibition in the experiment listed under Homo sapiens [1] turned out to be 45%; in experiment [2], 5%. In the experiment with T-24, this compound registered an IC50 of over 150 µM.

`CCCCCCCCCCCCCC(O)[C@H]1O[C@H]1C(N)=O` (some centres undefined): the inhibition in the experiment listed under Homo sapiens [1] is 34%; in experiment [2], 3%. In addition, it took 110 µM to reach half-maximal inhibition with T-24 (IC50).

With `CCCCCCCCCC1OC(=O)[C@@H]2O[C@H]12` (some centres undefined), the inhibition turned out to be 33% in the experiment filed under Homo sapiens [1] and 40% in experiment [2]. This compound also came in with an IC50 with T-24 of over 220 µM.

With `CCCCCCCCCC(O)[C@H]1O[C@H]1C(=O)N(C)C` (some centres undefined), the inhibition (in the experiment listed under Homo sapiens [1]; in experiment [2]) was 0% in each case. 220 µM corresponded to half-maximal inhibition with T-24 (IC50).

In the case of `CCCCCCCCC1OC(=O)[C@@H]2O[C@H]12` (some centres undefined), the inhibition in the experiment filed under Homo sapiens [1] stood at 32%; in experiment [2] it was 75%. The compound also displayed an IC50 in the experiment with T-24 of over 240 µM.

Regarding `CCCCCCCCCCCCCCCCCC(=O)[C@H]1O[C@H]1C(N)=O`, the results for the inhibition (in the experiment filed under Homo sapiens [1]; in experiment [2]) were 28% and 0%, respectively. In the experiment on T-24, this compound had an IC50 of 17 µM.

Turning to `CCCCCCCCC(=O)[C@H]1O[C@H]1C(=O)N(C)C`, the inhibition in the experiment listed under Homo sapiens [1] was 0%; in experiment [2] it was 1%. Further, in the experiment with T-24, inhibition was half-maximal at 140 µM (IC50).

Turning to `CCCCCCCCCCCCCCCCCC(O)[C@H]1O[C@H]1C(N)=O` (some centres undefined), the inhibition in the experiment listed under Homo sapiens [1] was found to be 3%; in experiment [2], 0%. In the experiment with T-24, this compound showed an IC50 of over 140 µM.

For the compound `CCCCCCCCC(O)[C@H]1O[C@H]1C(=O)N(C)C` (some centres undefined), the inhibition came to 9% in the experiment listed under Homo sapiens [1] and 0% in experiment [2]. Moreover, the IC50 with T-24 is over 190 µM.

For `CCCCCCCCCC(=O)[C@H]1O[C@H]1C(N)=O`, the inhibition in the experiment listed under Homo sapiens [1] worked out at 63%; in experiment [2] it was 92%. Moreover, in the experiment on T-24, the IC50 is 7 µM.

With `CCCCCCCCCCCC(O)[C@H]1O[C@H]1C(=O)N(C)C` (some centres undefined), the results for the inhibition (in the experiment filed under Homo sapiens [1]; in experiment [2]) were 0% and 9%, respectively. This compound also displayed an IC50 in the experiment on T-24 of 95 µM.

Consider `CCCCCCCCCCCC(O)[C@H]1O[C@H]1C(N)=O` (some centres undefined), for which the inhibition was determined as 29% in the experiment filed under Homo sapiens [1] and 6% in experiment [2]. This compound returned an IC50 with T-24 of 130 µM.

For `CCCCCCCCCCCCCCCC(=O)[C@H]1O[C@H]1C(=O)N(C)C`, the inhibition in the experiment filed under Homo sapiens [1] was 31%; in experiment [2], 0%. This compound returned an IC50 in the experiment with T-24 of 40 µM.

Consider `CCCCCCCCC(=O)[C@H]1O[C@H]1C(N)=O`, for which the inhibition came to 42% in the experiment listed under Homo sapiens [1] and 74% in experiment [2]. Besides, the IC50 in the experiment with T-24 was determined as 27 µM.

Regarding `CCCCCCCCCCCC1OC(=O)[C@@H]2O[C@H]12` (some centres undefined), the inhibition stood at 19% in the experiment filed under Homo sapiens [1] and 4% in experiment [2]. In the experiment with T-24, this compound gave an IC50 of over 200 µM.

In turn, `C/C=C/C/C=C/CCC(=O)[C@H]1O[C@H]1C(N)=O` [CERULENIN] registered an IC50 in the experiment on T-24 of 17 µM. The inhibition turned out to be 48% in the experiment filed under Homo sapiens [3] and 96% in experiment [2].

As to `CCCCCCCCCCCCCCCC(O)[C@H]1O[C@H]1C(N)=O` (some centres undefined), the inhibition was 40% in the experiment listed under Homo sapiens [1] and 10% in experiment [2]. The same compound showed an IC50 in the experiment with T-24 of 190 µM.

For `CCCCCCCCCCCCCCCC(O)[C@H]1O[C@H]1C(=O)N(C)C` (some centres undefined), the inhibition (in the experiment listed under Homo sapiens [1]; in experiment [2]) was 0% each time. The midpoint of inhibition in the experiment with T-24, the IC50, lay at 62 µM.

As for `CCCCCCCCCCCCCC(=O)[C@H]1O[C@H]1C(=O)N(C)C`, the inhibition in the experiment listed under Homo sapiens [1] worked out at 0%; in experiment [2], 2%. The compound further returned an IC50 in the experiment with T-24 of 40 µM.

As to `CCCCCCCCCCCCCCCCCC(O)[C@H]1O[C@H]1C(=O)N(C)C` (some centres undefined), the inhibition came out at 0% in the experiment filed under Homo sapiens [1] and 3% in experiment [2]. Besides, the IC50 in the experiment on T-24 came to 52 µM.

As for `CCCCCCCCCCCCCCCC1OC(=O)[C@@H]2O[C@H]12` (some centres undefined), the inhibition was 35% in the experiment filed under Homo sapiens [1] and 0% in experiment [2]. This compound gave an IC50 in the experiment on T-24 of 140 µM.

As for `CN(C)C(=O)[C@H]1O[C@H]1C(=O)c1ccccc1`, the inhibition in the experiment filed under Homo sapiens [1] amounted to 59%; in experiment [2], 3%. In addition, in the experiment with T-24, inhibition was half-maximal at 29 µM (IC50).

Turning to `CCCCCCCCCCCCCCCC(=O)[C@H]1O[C@H]1C(N)=O`, the results for the inhibition (in the experiment listed under Homo sapiens [1]; in experiment [2]) were 67% and 2%, respectively. This compound came in with an IC50 in the experiment on T-24 of 12 µM.

As for `CCCCCCCCCCCCCC1OC(=O)[C@@H]2O[C@H]12` (some centres undefined), the inhibition in the experiment filed under Homo sapiens [1] was found to be 2%; in experiment [2], 0%. In the experiment with T-24, this compound came in with an IC50 of over 180 µM.

Regarding `NC(=O)[C@H]1O[C@H]1C(=O)c1ccccc1`, the inhibition in the experiment listed under Homo sapiens [1] worked out at 22%; in experiment [2] it was 85%. Besides, the half-inhibitory concentration (IC50) in the experiment on T-24 was 15 µM.

Take `CCCCCCCCCC(=O)[C@H]1O[C@H]1C(=O)N(C)C`: the inhibition is 17% in the experiment filed under Homo sapiens [1] and 2% in experiment [2]. In the experiment on T-24, half-maximal inhibition (IC50) required 77 µM.

Consider `CCCCCCCCCC(O)[C@H]1O[C@H]1C(N)=O` (some centres undefined), for which the inhibition in the experiment filed under Homo sapiens [1] was 27%; in experiment [2], 5%. Besides, the IC50 in the experiment with T-24 was over 200 µM.

In the case of `CCCCCCCCCCCCCCCCCC(=O)[C@H]1O[C@H]1C(=O)N(C)C`, the inhibition in the experiment filed under Homo sapiens [1] was found to be 21%; in experiment [2] it was 0%. In addition, in the experiment on T-24, the IC50 was 34 µM.

The values are drawn from ChEMBL document CHEMBL1132487, “Structure-activity studies of cerulenin analogues as protein palmitoylation inhibitors” (J Med Chem, 1999).
